Measurements reported in ChEMBL document CHEMBL4765452, “Discovery of (E)-N-(4-methyl-5-(3-(2-(pyridin-2-yl)vinyl)-1H-indazol-6-yl)thiazol-2-yl)-2-(4-methylpiperazin-1-yl)acetamide (IHMT-TRK-284) as a novel orally available type II TRK kinase inhibitor capable of overcoming multiple resistant mutants” (Eur J Med Chem, 2020).
pEC50, pIC50: −log10 of the molar value. Active and inactive are the calls of the source. The rule behind the calls is not given here.

What was measured:
[1] = target: T1, BDNF/NT-3 growth factors receptor (Homo sapiens, UniProt Q16620); assay: Inhibition of human TRKB by Z-LYTE or ADP-Glo assay
Method in brief: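 Purified kinase proteins tested biochemically in Z'LYTE or ADP-Glo format.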

[2] = target: T1, BDNF/NT-3 growth factors receptor; assay: Inhibition of TEL fused wild type TRKB (unknown origin) transfected in mouse BaF3 cells assessed as reduction in phosphorylation at Y515 residue after 2 hrs by Western blot analysis; format: cell-based
Method in brief: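 Isogenic BaF3 lines, made in-house, grown in RPMI 1640 with 10% FBS and 1% penicillin/streptomycin at 37 °C under 5% CO2. Serially diluted compound added for 2 h. Cells collected and lysed, and lysates analysed by western blotting for phospho-TRK. EC50 derived from the blots.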

[3] = Inhibition of LMNA fused TRKA V573M mutant (unknown origin) transfected in mouse BaF3 cells assessed as reduction in phosphorylation at Y490 residue after 2 hrs by Western blot analysis; settings: Homo sapiens, BaF3, 2 h
[4] = Antiproliferative activity against human KM-12-LUC cells harboring […] fused TRKA assessed as growth inhibition after 72 hrs by CCK8 assay; format: functional; settings: KM12-Luc
Method in brief: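 KM-12-LUC cells seeded at 3 × 10⁴ cells/mL, incubated overnight at 37 °C, 5% CO₂, then medium replaced with fresh medium containing a range of compound concentrations for 72 h; viability read by CCK-8 absorbance at 450 nm, normalized to DMSO control, GI₅₀ from curve fitting.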

[5] = target: T2, High affinity nerve growth factor receptor (Homo sapiens, UniProt P04629); assay: Inhibition of TRKA in human KM-12-LUC cells assessed as reduction in TRKA phosphorylation at Y490 residue at 0.01 uM after 2 hrs by Western blot analysis; format: cell-based; settings: KM12-Luc
Method in brief: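 KM-12-LUC cells cultured in RPMI 1640 with 10% FBS and 1% penicillin/streptomycin. Serially diluted compound applied for 2 h. Cells collected and lysed, and lysates analysed by western blotting for phospho-TRKA Y490, AKT T308/S473 and ERK1/2 T202/Y204.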
Target sequence in this assay (P04629 33-796 limits assumed): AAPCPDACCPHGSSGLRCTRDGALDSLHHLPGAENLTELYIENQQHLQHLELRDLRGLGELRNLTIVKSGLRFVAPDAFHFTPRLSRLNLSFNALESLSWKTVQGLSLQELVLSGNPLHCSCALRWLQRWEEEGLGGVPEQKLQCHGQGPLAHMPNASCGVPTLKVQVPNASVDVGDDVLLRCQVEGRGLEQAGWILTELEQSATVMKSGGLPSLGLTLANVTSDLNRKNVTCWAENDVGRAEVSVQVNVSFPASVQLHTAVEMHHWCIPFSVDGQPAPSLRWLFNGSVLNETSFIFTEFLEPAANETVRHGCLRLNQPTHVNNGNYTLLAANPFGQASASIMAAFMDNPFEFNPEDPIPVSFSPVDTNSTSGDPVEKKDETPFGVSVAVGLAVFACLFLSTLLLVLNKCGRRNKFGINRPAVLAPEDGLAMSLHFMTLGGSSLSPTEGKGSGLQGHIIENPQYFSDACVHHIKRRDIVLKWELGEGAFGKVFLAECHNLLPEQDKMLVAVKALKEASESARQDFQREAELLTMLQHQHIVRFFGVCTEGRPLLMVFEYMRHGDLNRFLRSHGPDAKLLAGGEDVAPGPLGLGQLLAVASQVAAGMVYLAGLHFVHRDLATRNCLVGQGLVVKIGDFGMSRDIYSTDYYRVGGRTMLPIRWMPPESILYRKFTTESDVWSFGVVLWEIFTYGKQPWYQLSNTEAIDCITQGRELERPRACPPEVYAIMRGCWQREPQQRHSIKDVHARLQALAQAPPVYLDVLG

[6] = target: T2, High affinity nerve growth factor receptor; assay: Inhibition of TRKA in human KM-12-LUC cells assessed as reduction in ERK1/2 phosphorylation at T202/Y204 residues after 2 hrs by Western blot analysis; format: cell-based, KM12-Luc
Method in brief: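 KM-12-LUC (TPM3-TRKA fused colon cancer cells) grown in RPMI 1640 with 10% FBS and 1% penicillin/streptomycin at 37 °C under 5% CO2. Serially diluted compound added for 2 h. Lysates western blotted for phospho-AKT (T308/S473) and phospho-ERK1/2 (T202/Y204).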
Target sequence in this assay (P04629 whole entry): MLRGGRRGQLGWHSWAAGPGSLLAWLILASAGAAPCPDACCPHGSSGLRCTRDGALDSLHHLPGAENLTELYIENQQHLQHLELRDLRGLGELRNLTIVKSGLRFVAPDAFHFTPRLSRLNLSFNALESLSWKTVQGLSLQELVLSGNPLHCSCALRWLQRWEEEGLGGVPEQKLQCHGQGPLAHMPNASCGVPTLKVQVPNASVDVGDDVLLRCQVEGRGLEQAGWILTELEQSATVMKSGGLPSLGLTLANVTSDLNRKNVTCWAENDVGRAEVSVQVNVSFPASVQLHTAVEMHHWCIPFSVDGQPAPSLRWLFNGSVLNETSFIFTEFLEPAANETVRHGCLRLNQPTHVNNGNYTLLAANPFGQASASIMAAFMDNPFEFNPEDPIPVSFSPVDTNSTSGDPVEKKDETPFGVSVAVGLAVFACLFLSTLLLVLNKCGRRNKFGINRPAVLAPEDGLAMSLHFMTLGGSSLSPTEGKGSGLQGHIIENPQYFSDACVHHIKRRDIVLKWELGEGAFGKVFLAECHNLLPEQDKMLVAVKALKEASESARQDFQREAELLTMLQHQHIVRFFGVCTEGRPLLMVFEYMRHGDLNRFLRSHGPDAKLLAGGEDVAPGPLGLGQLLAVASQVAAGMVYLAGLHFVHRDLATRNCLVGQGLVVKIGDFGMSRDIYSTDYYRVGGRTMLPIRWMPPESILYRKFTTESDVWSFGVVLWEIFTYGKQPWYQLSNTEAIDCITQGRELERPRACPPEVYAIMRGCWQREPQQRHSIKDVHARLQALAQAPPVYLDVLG

[7] = AUC (0 to t) in mouse at 1 mg/kg, iv; format: ADME, organism-based; parameters: dose 1 mg/kg; settings: in vivo
Method in brief: (§1)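 Intravenous and oral arms were run in parallel in each species (mice, Sprague Dawley rats, beagle dogs). Exposure is reported as AUC0-t in ng/mL·h.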

[8] = AUC (0 to t) in mouse at 10 mg/kg, po; format: ADME, organism-based; parameters: dose 10 mg/kg; settings: in vivo; method in brief: as §1
[9] = Apparent volume of distribution in mouse at 10 mg/kg, po; format: ADME, organism-based; settings: in vivo
[10] = AUC (0 to t) in Sprague-Dawley rat at 10 mg/kg, po; format: ADME, organism-based; parameters: dose 10 mg/kg; settings: in vivo; method in brief: as §1
[11] = Tmax in Sprague-Dawley rat at 10 mg/kg, po; format: ADME, organism-based; settings: in vivo
Method in brief: (§2)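 Single-dose PK in mice, Sprague Dawley rats and beagle dogs, given i.v. (1 mg/kg) or p.o. (10 mg/kg mice and rats; 5 mg/kg dogs). AUC0-t, T1/2, Tmax and oral bioavailability (F) derived from plasma profiles.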

[12] = Apparent volume of distribution in Sprague-Dawley rat at 10 mg/kg, po; format: ADME, organism-based; settings: in vivo
[13] = Apparent clearance in Sprague-Dawley rat at 1 mg/kg, iv; format: ADME, organism-based; settings: in vivo
[14] = Cmax in Sprague-Dawley rat at 1 mg/kg, iv; format: ADME, organism-based; parameters: route intravenous, dose 1 mg/kg; settings: in vivo
[15] = Oral bioavailability in Sprague-Dawley rat at 10 mg/kg; format: ADME, organism-based; settings: in vivo; method in brief: as §2
[16] = AUC (0 to t) in Beagle dog at 1 mg/kg, iv; format: ADME, organism-based, Canis lupus familiaris; parameters: dose 1 mg/kg; settings: in vivo; method in brief: as §1
[17] = AUC (0 to t) in Beagle dog at 5 mg/kg, po; format: ADME, organism-based, Canis lupus familiaris; parameters: dose 5 mg/kg; settings: in vivo; method in brief: as §1
[18] = Tmax in Beagle dog at 1 mg/kg, iv; format: ADME, organism-based, Canis lupus familiaris; settings: in vivo; method in brief: as §2
[19] = Tmax in Beagle dog at 5 mg/kg, po; format: ADME, organism-based, Canis lupus familiaris; settings: in vivo; method in brief: as §2
[20] = Apparent clearance in Beagle dog at 5 mg/kg, po; format: ADME, organism-based, Canis lupus familiaris; settings: in vivo, read-out: CLz/F (converted)
[21] = Cmax in Beagle dog at 1 mg/kg, iv; format: ADME, organism-based, Canis lupus familiaris; parameters: route intravenous, dose 1 mg/kg; settings: in vivo
[22] = Cmax in Beagle dog at 5 mg/kg, po; format: ADME, organism-based, Canis lupus familiaris; parameters: route oral, dose 5 mg/kg; settings: in vivo
[23] = system: BaF3; assay: Antitumor activity against mouse BAF3 cells harboring TEL fused TRKC allografted in nude mouse assessed as tumor growth inhibition at 80 mg/kg, po administered once daily for 10 days relative to control; format: functional; settings: 240 h, time 10 day, read-out: TGI
Method in brief: (§3)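 Nu/nu mice given 1 million BaF3 cells (TEL-TRKA, TEL-TRKB, TEL-TRKC, LMNA-TRKA-F589L or LMNA-TRKA-G667S) in DMEM, 1:1 with matrigel, injected subcutaneously into the right flank; oral gavage began at 200–400 mm³, 5 mice per group, compound in 0.5% methylcellulose/0.4% Tween 80 in ddH₂O, 10 days; tumor volume [(W²×L)/2] and body weight recorded daily; TGI versus vehicle.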

[24] = system: BaF3; assay: Antitumor activity against mouse BAF3 cells harboring LMNA fused TRKA-F589L mutant allografted in nude mouse assessed as tumor growth inhibition at 80 mg/kg, po administered once daily for 10 days relative to control; format: functional; settings: 240 h, time 10 day, read-out: TGI; method in brief: as §3
[25] = system: BaF3; assay: Antitumor activity against mouse BAF3 cells harboring TEL fused TRKC allografted in nude mouse assessed as tumor growth inhibition at 40 mg/kg, po administered once daily for 10 days relative to control; format: functional; settings: 240 h, time 10 day, read-out: TGI; method in brief: as §3
[26] = Toxicity in mouse xenografted with mouse BAF3 cells harboring TEL fused TRKC assessed as effect on body weight at 40 to 80 mg/kg, po administered once daily for 10 days; format: organism-based; settings: in vivo, 240 h, dose 40-80 mg/kg/day, time 10 day
Method in brief: (§4)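 nu/nu mice were given subcutaneous right-flank implants in 1:1 DMEM/matrigel: 1 million BaF3 fusion cells or 5 million KM-12-LUC cells. Oral gavage started at 150–200 mm3 (xenograft) or 200–400 mm3 (allograft). Dosing used 40 or 80 mg/kg in HKI vehicle (0.5% methylcellulose/0.4% Tween 80 in ddH2O), with 5 mice per group. Body weight was recorded daily and behaviour observed.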

[27] = Toxicity in mouse xenografted with mouse BAF3 cells harboring TEL fused TRKA assessed as effect on animals behaviour at 40 to 80 mg/kg, po administered once daily for 10 days; format: organism-based; settings: in vivo, 240 h, dose 40-80 mg/kg/day, time 10 day; method in brief: as §4
[28] = Toxicity in mouse xenografted with mouse BAF3 cells harboring TEL fused TRKB assessed as effect on animals behaviour at 40 to 80 mg/kg, po administered once daily for 10 days; format: organism-based; settings: in vivo, 240 h, dose 40-80 mg/kg/day, time 10 day; method in brief: as §4
[29] = Toxicity in mouse xenografted with mouse BAF3 cells harboring TEL fused TRKC assessed as effect on animals behaviour at 40 to 80 mg/kg, po administered once daily for 10 days; format: organism-based; settings: in vivo, 240 h, dose 40-80 mg/kg/day, time 10 day; method in brief: as §4

T1 sequence (Q16620 whole entry): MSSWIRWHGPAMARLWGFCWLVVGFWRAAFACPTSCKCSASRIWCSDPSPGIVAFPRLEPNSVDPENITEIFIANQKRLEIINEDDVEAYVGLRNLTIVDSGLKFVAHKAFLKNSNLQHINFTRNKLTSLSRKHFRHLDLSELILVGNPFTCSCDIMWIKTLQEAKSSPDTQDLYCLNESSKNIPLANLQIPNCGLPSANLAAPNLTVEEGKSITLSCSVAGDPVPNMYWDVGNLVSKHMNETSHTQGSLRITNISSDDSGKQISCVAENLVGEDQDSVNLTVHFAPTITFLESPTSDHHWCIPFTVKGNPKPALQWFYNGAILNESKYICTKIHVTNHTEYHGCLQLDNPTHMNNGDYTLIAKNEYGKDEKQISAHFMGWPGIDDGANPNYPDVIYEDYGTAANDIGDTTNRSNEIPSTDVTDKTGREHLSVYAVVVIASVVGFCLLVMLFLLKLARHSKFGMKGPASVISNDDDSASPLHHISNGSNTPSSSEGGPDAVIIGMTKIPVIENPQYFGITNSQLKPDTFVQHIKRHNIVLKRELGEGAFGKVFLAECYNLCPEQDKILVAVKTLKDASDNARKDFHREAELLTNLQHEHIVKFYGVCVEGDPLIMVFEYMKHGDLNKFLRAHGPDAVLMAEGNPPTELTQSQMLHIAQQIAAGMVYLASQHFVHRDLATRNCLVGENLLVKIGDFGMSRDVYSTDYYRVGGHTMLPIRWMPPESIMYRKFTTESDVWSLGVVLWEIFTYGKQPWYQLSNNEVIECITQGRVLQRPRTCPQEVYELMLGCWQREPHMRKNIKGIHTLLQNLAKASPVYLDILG

SMILES: Cc1nc(NC(=O)CN2CCN(C)CC2)sc1-c1ccc2c(/C=C/c3ccccn3)n[nH]c2c1
- pIC50 [1]: 9.15
- pEC50 [2]: 7.16
- pEC50 [3]: 7.89
- GI50 [4]: 2 nM
- inhibition [5]: Active
- pEC50 [6]: > 7.52
- AUC(0-t) [7]: 748 ng·h/mL
- AUC(0-t) [8]: 1430 ng·h/mL
- Vz [9]: 31.567 L/kg
- AUC(0-t) [10]: 952 ng·h/mL
- Tmax [11]: 4.7 h
- Vz [12]: 37.364 L/kg
- CLz/F [13]: 41.35 mL/min/kg
- Cmax [14]: 363 ng/mL
- bioavailability [15]: 26%
- AUC(0-t) [16]: 323 ng·h/mL
- AUC(0-t) [17]: 464 ng·h/mL
- Tmax [18]: 4.8 min
- Tmax [19]: 4.3 h
- CL/F [20]: 140 mL/min/kg
- Cmax [21]: 284 ng/mL
- Cmax [22]: 131 ng/mL
- inhibition in vivo at 80 mg/kg/day [23]: 57.5%
- inhibition in vivo at 80 mg/kg/day [24]: 87.7%
- inhibition in vivo at 40 mg/kg/day [25]: 40.6%
- Activity [26]: Non-Toxic
- Activity [27]: Non-Toxic
- Activity [28]: Non-Toxic
- Activity [29]: Non-Toxic
